# In the M2OR odorant receptor database:
# Tests used:
# Conditions in all cases: stereoisomer not certain
# [1] = target: OR4P4 (Homo sapiens) (UniProt Q8NGL7)
# Method in brief: (§1)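 Whether a receptor–molecule pair is responsive (active) rests on the original authors' judgment that its measured signal was statistically different from baseline. Pairs without that judgment are non-responsive (inactive). Sources used varied assay methods, commonly transient luciferase assays in mammalian cell lines.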
# [2] = target: T1, OR4Q3 (Homo sapiens) (UniProt Q8NH05)
# T1 sequence (whole entry): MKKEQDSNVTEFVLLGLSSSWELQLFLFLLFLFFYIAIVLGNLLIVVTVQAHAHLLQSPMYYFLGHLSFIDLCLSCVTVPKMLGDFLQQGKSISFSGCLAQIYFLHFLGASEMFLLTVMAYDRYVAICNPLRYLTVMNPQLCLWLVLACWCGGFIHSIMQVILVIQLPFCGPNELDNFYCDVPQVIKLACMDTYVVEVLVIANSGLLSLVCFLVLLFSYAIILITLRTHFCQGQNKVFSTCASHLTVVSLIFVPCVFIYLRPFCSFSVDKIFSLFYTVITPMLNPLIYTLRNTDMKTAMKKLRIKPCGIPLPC
# Method in brief: as §1
# [3] = tested on: OR4Q3 T135A
# Chain of OR4Q3 T135A (as listed by the source, stated change not applied): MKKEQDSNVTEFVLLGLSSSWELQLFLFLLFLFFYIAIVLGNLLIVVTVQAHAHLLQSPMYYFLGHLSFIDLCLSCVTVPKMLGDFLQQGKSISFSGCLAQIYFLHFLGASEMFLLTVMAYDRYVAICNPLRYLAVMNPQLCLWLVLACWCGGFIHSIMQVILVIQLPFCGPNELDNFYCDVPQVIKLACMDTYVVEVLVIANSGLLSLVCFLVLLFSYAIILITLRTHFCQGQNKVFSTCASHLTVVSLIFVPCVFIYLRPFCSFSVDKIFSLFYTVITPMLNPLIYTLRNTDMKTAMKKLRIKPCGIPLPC
# Method in brief: as §1
# [4] = target: OR4S1 (Homo sapiens) (UniProt Q8NGB4)
# Chain of OR4S1 (Homo sapiens) (Q8NGB4 whole entry): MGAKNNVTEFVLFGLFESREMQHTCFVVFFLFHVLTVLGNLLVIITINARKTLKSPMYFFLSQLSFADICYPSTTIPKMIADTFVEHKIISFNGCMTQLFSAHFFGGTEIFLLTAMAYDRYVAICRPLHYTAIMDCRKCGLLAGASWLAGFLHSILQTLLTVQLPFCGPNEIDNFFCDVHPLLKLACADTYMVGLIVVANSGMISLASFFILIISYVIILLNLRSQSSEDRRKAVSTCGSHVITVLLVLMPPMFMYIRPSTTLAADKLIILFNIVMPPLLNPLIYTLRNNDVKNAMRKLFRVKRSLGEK
# Method in brief: as §1
# [5] = target: OR4S2 (Homo sapiens) (UniProt Q8NH73)
# Chain of OR4S2 (Homo sapiens) (Q8NH73 whole entry): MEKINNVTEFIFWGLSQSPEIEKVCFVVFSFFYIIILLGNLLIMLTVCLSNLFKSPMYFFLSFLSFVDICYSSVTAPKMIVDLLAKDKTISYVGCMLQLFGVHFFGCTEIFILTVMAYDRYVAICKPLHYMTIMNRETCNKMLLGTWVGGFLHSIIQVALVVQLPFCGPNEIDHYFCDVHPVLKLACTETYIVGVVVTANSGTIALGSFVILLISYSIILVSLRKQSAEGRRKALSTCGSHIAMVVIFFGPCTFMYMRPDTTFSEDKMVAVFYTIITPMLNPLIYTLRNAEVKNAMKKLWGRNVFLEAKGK
# Method in brief: as §1
# [6] = target: OR4X1 (Homo sapiens) (UniProt Q8NH49)
# Chain of OR4X1 (Homo sapiens) (Q8NH49 whole entry): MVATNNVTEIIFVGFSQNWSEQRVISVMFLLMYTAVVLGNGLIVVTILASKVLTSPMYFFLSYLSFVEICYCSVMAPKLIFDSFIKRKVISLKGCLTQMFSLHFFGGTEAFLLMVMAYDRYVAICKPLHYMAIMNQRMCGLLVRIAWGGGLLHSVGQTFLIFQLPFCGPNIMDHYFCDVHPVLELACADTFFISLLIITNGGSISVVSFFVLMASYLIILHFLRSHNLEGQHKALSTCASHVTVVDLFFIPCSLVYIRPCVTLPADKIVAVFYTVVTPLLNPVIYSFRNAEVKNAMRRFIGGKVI
# Method in brief: as §1
# [7] = target: OR4X2 (Homo sapiens) (UniProt Q8NGF9)
# Chain of OR4X2 (Homo sapiens) (Q8NGF9 whole entry): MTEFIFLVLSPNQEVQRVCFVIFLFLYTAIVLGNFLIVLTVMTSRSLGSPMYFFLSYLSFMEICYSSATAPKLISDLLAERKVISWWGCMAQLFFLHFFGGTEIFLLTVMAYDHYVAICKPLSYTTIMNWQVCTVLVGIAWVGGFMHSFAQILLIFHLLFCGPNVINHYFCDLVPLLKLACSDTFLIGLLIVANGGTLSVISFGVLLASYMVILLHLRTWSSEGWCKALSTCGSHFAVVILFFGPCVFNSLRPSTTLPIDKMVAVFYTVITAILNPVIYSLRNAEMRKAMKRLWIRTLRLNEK
# Method in brief: as §1
# [8] = target: OR51A2 (Homo sapiens) (UniProt Q8NGJ7)
# Chain of OR51A2 (Homo sapiens) (Q8NGJ7 whole entry): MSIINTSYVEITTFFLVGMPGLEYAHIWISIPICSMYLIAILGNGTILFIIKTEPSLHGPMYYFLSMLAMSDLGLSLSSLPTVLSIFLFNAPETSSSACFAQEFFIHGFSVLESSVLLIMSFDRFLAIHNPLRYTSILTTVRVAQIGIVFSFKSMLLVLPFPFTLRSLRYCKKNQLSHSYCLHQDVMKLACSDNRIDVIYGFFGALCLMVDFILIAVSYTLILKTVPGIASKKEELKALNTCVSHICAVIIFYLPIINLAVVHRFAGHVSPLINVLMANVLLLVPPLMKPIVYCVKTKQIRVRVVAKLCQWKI
# Method in brief: as §1
# [9] = target: OR4Q2 (Homo sapiens) (UniProt P0C623)
# Chain of OR4Q2 (Homo sapiens) (P0C623 as listed by the source): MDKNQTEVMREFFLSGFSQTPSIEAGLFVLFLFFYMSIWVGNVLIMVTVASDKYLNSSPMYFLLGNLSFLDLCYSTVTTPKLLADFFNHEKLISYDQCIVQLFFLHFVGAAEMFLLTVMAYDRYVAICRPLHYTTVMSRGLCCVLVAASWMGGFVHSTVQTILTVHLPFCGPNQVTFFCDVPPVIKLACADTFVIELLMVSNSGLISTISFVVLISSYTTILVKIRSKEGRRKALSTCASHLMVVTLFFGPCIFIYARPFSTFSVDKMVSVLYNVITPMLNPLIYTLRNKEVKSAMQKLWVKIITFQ
# Method in brief: as §1
# [10] = tested on: OR4Q3
# Chain of OR4Q3 (as listed by the source): as the sequence (as listed by the source, stated change not applied) above, with A135T, F238L counted along it
# Method in brief: as §1
# 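Further: active if original authors judged signal statistically different from baseline.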
# Chain of OR4P4 (Homo sapiens) (Q8NGL7 whole entry): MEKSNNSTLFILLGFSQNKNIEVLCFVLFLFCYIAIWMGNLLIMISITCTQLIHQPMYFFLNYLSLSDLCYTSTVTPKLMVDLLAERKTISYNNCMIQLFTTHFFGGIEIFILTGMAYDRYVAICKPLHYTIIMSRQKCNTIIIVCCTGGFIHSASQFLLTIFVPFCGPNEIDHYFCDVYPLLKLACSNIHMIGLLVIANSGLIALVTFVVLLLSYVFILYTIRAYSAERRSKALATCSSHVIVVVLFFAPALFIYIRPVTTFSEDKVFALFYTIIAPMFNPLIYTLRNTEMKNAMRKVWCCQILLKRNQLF
Compound,odorant receptor agonist call [1],odorant receptor agonist call [2],odorant receptor agonist call [3],odorant receptor agonist call [4],odorant receptor agonist call [5],odorant receptor agonist call [6],odorant receptor agonist call [7],odorant receptor agonist call [8],odorant receptor agonist call [9],odorant receptor agonist call [10]
C=CCOC(=O)Cc1ccccc1,inactive,inactive,inactive,inactive,inactive,inactive,inactive,inactive,–,–
Cc1c([N+](=O)[O-])c(C)c([N+](=O)[O-])c(C(C)(C)C)c1[N+](=O)[O-],inactive,inactive,–,inactive,inactive,inactive,inactive,inactive,inactive,–
CCCCOC(=O)c1ccccc1N,–,active,–,–,–,–,–,–,–,inactive
